Experimental data reported in ChEMBL document CHEMBL1240350, “In vitro activity of CEM-101 against Streptococcus pneumoniae and Streptococcus pyogenes with defined macrolide resistance mechanisms” (Antimicrob Agents Chemother, 2010).
Values after ≈ are worked out from the molar mass of the structure shown.

Legend:
Assay type in all cases: functional
[1] = system: Streptococcus pneumoniae; test: Antibacterial activity against penicillin-susceptible Streptococcus pneumoniae after overnight incubation by agar dilution method
Outline: (§1)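 Agar dilution on Mueller-Hinton agar supplemented with 5% sheep blood. Inoculum 10^4 CFU/spot, incubated overnight at 35°C in ambient air. Test strains were clinical pneumococcal isolates. S. pneumoniae ATCC 49619 was included as the quality control strain in each run. MIC range, MIC50 and MIC90 were reported for each susceptibility category.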

[2] = system: Streptococcus pneumoniae; test: Antibacterial activity against Streptococcus pneumoniae harboring erm(B) gene after overnight incubation by agar dilution method
Outline: (§2)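 Clinical isolates collected 1998–2008, with macrolide-resistance genes confirmed by PCR. MICs by agar dilution on Mueller-Hinton agar with 5% sheep blood. Inoculum 10^4 CFU/spot, incubated overnight at 35°C in ambient air. S. pneumoniae ATCC 49619 was the quality-control strain in every run.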

[3] = system: Streptococcus pneumoniae; test: Antibacterial activity against Streptococcus pneumoniae harboring erm(A) gene after overnight incubation by agar dilution method; outline: as §2
[4] = system: Streptococcus pneumoniae; test: Antibacterial activity against Streptococcus pneumoniae harboring mutation in 23S rRNA after overnight incubation by agar dilution method; outline: as §2
[5] = system: Streptococcus pneumoniae; test: Antibacterial activity against quinolone-resistant Streptococcus pneumoniae after overnight incubation by agar dilution method; outline: as §1
[6] = system: Streptococcus pneumoniae; test: Antibacterial activity against macrolide-resistant Streptococcus pneumoniae harboring erm(B) gene after overnight incubation by agar dilution method
Outline: (§3)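 Agar dilution MICs on Mueller-Hinton agar with 5% sheep blood. Inoculum 10^4 CFU/spot, incubated overnight at 35°C in ambient air. Clinical S. pneumoniae or group A streptococcal isolates; resistance genotypes (erm(B), erm(A), mef(A)/mef(E)) were assigned by PCR. S. pneumoniae ATCC 49619 served as QC strain in each run. Range, MIC50 and MIC90 reported per phenotype group.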

[7] = system: Streptococcus pneumoniae; test: Antibacterial activity against macrolide-resistant Streptococcus pneumoniae harboring mef(A) gene after overnight incubation by agar dilution method; outline: as §3
[8] = system: Streptococcus pyogenes; test: Antibacterial activity against macrolide-susceptible Streptococcus pyogenes after overnight incubation by agar dilution method
Outline: (§4)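 Agar dilution on Mueller-Hinton agar supplemented with 5% sheep blood, inoculum 10^4 CFU/spot, read after overnight incubation at 35°C in ambient air. Clinical isolates with defined genotypes; S. pneumoniae ATCC 49619 quality control strain included in each run. MIC50/MIC90 are MICs inhibiting 50% and 90% of isolates.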

[9] = system: Streptococcus pyogenes; test: Antibacterial activity against Streptococcus pyogenes harboring erm(B) gene after overnight incubation by agar dilution method; outline: as §2
[10] = system: Streptococcus pyogenes; test: Antibacterial activity against Streptococcus pyogenes harboring erm(A) gene after overnight incubation by agar dilution method; outline: as §2
[11] = system: Streptococcus pyogenes; test: Antibacterial activity against Streptococcus pyogenes harboring mutation in L4 ribosomal protein after overnight incubation by agar dilution method; outline: as §2
[12] = system: Streptococcus pyogenes; test: Antibacterial activity against macrolide-resistant Streptococcus pyogenes harboring erm(B) gene after overnight incubation by agar dilution method; outline: as §3
[13] = system: Streptococcus pyogenes; test: Antibacterial activity against macrolide-resistant Streptococcus pyogenes harboring erm(A) gene after overnight incubation by agar dilution method; outline: as §3
[14] = system: Streptococcus pneumoniae; test: Antibacterial activity against penicillin-intermediate Streptococcus pneumoniae after overnight incubation by agar dilution method; outline: as §4
[15] = system: Streptococcus pneumoniae; test: Antibacterial activity against penicillin-resistant Streptococcus pneumoniae after overnight incubation by agar dilution method; outline: as §1
[16] = system: Streptococcus pneumoniae; test: Antibacterial activity against macrolide-susceptible Streptococcus pneumoniae after overnight incubation by agar dilution method; outline: as §3
[17] = system: Streptococcus pneumoniae; test: Antibacterial activity against Streptococcus pneumoniae harboring mef(A) gene after overnight incubation by agar dilution method; outline: as §2
[18] = system: Streptococcus pneumoniae; test: Antibacterial activity against Streptococcus pneumoniae harboring erm(B) and mef(A) gene after overnight incubation by agar dilution method; outline: as §2
[19] = system: Streptococcus pneumoniae; test: Antibacterial activity against Streptococcus pneumoniae harboring mutation in L4 ribosomal protein after overnight incubation by agar dilution method; outline: as §2
[20] = system: Streptococcus pneumoniae; test: Antibacterial activity against quinolone-susceptible Streptococcus pneumoniae after overnight incubation by agar dilution method; outline: as §1
[21] = system: Streptococcus pneumoniae; test: Antibacterial activity against macrolide-resistant Streptococcus pneumoniae harboring erm(B) and mef(A) gene after overnight incubation by agar dilution method; outline: as §3
[22] = system: Streptococcus pneumoniae; test: Antibacterial activity against macrolide-resistant Streptococcus pneumoniae harboring mutation in L4 ribosomal protein after overnight incubation by agar dilution method; outline: as §3
[23] = system: Streptococcus pyogenes; test: Antibacterial activity against Streptococcus pyogenes harboring mef(A) gene after overnight incubation by agar dilution method; outline: as §2
[24] = system: Streptococcus pyogenes; test: Antibacterial activity against macrolide-resistant Streptococcus pyogenes harboring mef(A) gene after overnight incubation by agar dilution method; outline: as §3

## COc1c(N2C[C@@H]3CCCN[C@@H]3C2)c(F)cc2c(=O)c(C(=O)O)cn(C3CC3)c12 [MOXIFLOXACIN]
[1]
  MIC50: 0.5 µg/mL (≈ 1.25 µM)
  MIC90: 4 µg/mL (≈ 9.96 µM)
[2]
  MIC50: 0.25 µg/mL (≈ 0.623 µM)
  MIC90: 0.5 µg/mL (≈ 1.25 µM)
[3]
  MIC: 0.25 µg/mL (≈ 0.623 µM)
[4]
  MIC: 0.25 µg/mL (≈ 0.623 µM)
[5]
  MIC50: 4 µg/mL (≈ 9.96 µM)
  MIC90: 4 µg/mL (≈ 9.96 µM)
[6]
  MIC50: 0.25 µg/mL (≈ 0.623 µM)
  MIC90: 0.5 µg/mL (≈ 1.25 µM)
[7]
  MIC50: 0.25 µg/mL (≈ 0.623 µM)
  MIC90: 0.5 µg/mL (≈ 1.25 µM)
[8]
  MIC50: 0.25 µg/mL (≈ 0.623 µM)
  MIC90: 0.25 µg/mL (≈ 0.623 µM)
[9]
  MIC50: 0.25 µg/mL (≈ 0.623 µM)
  MIC90: 0.25 µg/mL (≈ 0.623 µM)
[10]
  MIC50: 0.25 µg/mL (≈ 0.623 µM)
  MIC90: 0.25 µg/mL (≈ 0.623 µM)
[11]
  MIC: 0.25 µg/mL (≈ 0.623 µM)
[12]
  MIC50: 0.25 µg/mL (≈ 0.623 µM)
  MIC90: 0.25 µg/mL (≈ 0.623 µM)
[13]
  MIC50: 0.25 µg/mL (≈ 0.623 µM)
  MIC90: 0.25 µg/mL (≈ 0.623 µM)

## CC1(C)S[C@@H]2[C@H](NC(=O)Cc3ccccc3)C(=O)N2[C@H]1C(=O)O [PENICILLIN G]
[1]
  MIC50: 0.03 µg/mL (≈ 0.0897 µM)
  MIC90: 0.06 µg/mL (≈ 0.179 µM)
[14]
  MIC50: 0.5 µg/mL (≈ 1.5 µM)
  MIC90: 1 µg/mL (≈ 2.99 µM)
[15]
  MIC50: 4 µg/mL (≈ 12 µM)
  MIC90: 8 µg/mL (≈ 23.9 µM)
[16]
  MIC50: 1 µg/mL (≈ 2.99 µM)
  MIC90: 2 µg/mL (≈ 5.98 µM)
[2]
  MIC50: 1 µg/mL (≈ 2.99 µM)
  MIC90: 4 µg/mL (≈ 12 µM)
[17]
  MIC50: 0.125 µg/mL (≈ 0.374 µM)
  MIC90: 4 µg/mL (≈ 12 µM)
[3]
  MIC: 0.03 µg/mL (≈ 0.0897 µM)
[18]
  MIC50: 2 µg/mL (≈ 5.98 µM)
  MIC90: 4 µg/mL (≈ 12 µM)
[19]
  MIC50: 4 µg/mL (≈ 12 µM)
  MIC90: 16 µg/mL (≈ 47.8 µM)
[4]
  MIC: 0.015 µg/mL (≈ 0.0449 µM)
[20]
  MIC50: 1 µg/mL (≈ 2.99 µM)
  MIC90: 4 µg/mL (≈ 12 µM)
[5]
  MIC50: 0.25 µg/mL (≈ 0.748 µM)
  MIC90: 4 µg/mL (≈ 12 µM)
[6]
  MIC50: 1 µg/mL (≈ 2.99 µM)
  MIC90: 4 µg/mL (≈ 12 µM)
[7]
  MIC50: 0.125 µg/mL (≈ 0.374 µM)
  MIC90: 4 µg/mL (≈ 12 µM)
[21]
  MIC50: 2 µg/mL (≈ 5.98 µM)
  MIC90: 4 µg/mL (≈ 12 µM)
[22]
  MIC50: 4 µg/mL (≈ 12 µM)
  MIC90: 16 µg/mL (≈ 47.8 µM)
[8]
  MIC50: 0.015 µg/mL (≈ 0.0449 µM)
  MIC90: 0.015 µg/mL (≈ 0.0449 µM)
[9]
  MIC50: 0.015 µg/mL (≈ 0.0449 µM)
  MIC90: 0.015 µg/mL (≈ 0.0449 µM)
[23]
  MIC50: 0.015 µg/mL (≈ 0.0449 µM)
  MIC90: 0.03 µg/mL (≈ 0.0897 µM)
[10]
  MIC50: 0.015 µg/mL (≈ 0.0449 µM)
  MIC90: 0.015 µg/mL (≈ 0.0449 µM)
[11]
  MIC: 0.015 µg/mL (≈ 0.0449 µM)
[12]
  MIC50: 0.015 µg/mL (≈ 0.0449 µM)
  MIC90: 0.015 µg/mL (≈ 0.0449 µM)
[24]
  MIC50: 0.015 µg/mL (≈ 0.0449 µM)
  MIC90: 0.03 µg/mL (≈ 0.0897 µM)
[13]
  MIC50: 0.015 µg/mL (≈ 0.0449 µM)
  MIC90: 0.015 µg/mL (≈ 0.0449 µM)

## CC[C@H]1OC(=O)[C@H](C)[C@@H](O[C@H]2C[C@@](C)(OC)[C@@H](O)[C@H](C)O2)[C@H](C)[C@@H](O[C@@H]2O[C@H](C)C[C@H](N(C)C)[C@H]2O)[C@](C)(O)C[C@@H](C)C(=O)[C@H](C)[C@@H](O)[C@]1(C)O [ERYTHROMYCIN]
[1]
  MIC50: 4 µg/mL (≈ 5.45 µM)
  MIC90: > 64 µg/mL
[14]
  MIC50: > 64 µg/mL
  MIC90: > 64 µg/mL
[16]
  MIC50: 0.06 µg/mL (≈ 0.0818 µM)
  MIC90: 0.125 µg/mL (≈ 0.17 µM)
[17]
  MIC50: 4 µg/mL (≈ 5.45 µM)
  MIC90: 32 µg/mL (≈ 43.6 µM)
[3]
  MIC: 2 µg/mL (≈ 2.73 µM)
[4]
  MIC: 8 µg/mL (≈ 10.9 µM)
[20]
  MIC50: > 64 µg/mL
  MIC90: > 64 µg/mL
[5]
  MIC50: 0.06 µg/mL (≈ 0.0818 µM)
[7]
  MIC50: 4 µg/mL (≈ 5.45 µM)
  MIC90: 32 µg/mL (≈ 43.6 µM)
[8]
  MIC50: 0.06 µg/mL (≈ 0.0818 µM)
  MIC90: 0.125 µg/mL (≈ 0.17 µM)
[9]
  MIC50: > 64 µg/mL
  MIC90: > 64 µg/mL
[23]
  MIC50: 16 µg/mL (≈ 21.8 µM)
  MIC90: 32 µg/mL (≈ 43.6 µM)
[10]
  MIC50: 4 µg/mL (≈ 5.45 µM)
  MIC90: > 64 µg/mL
[11]
  MIC: 2 µg/mL (≈ 2.73 µM)
[12]
  MIC50: > 64 µg/mL
  MIC90: > 64 µg/mL
[24]
  MIC50: 16 µg/mL (≈ 21.8 µM)
  MIC90: 32 µg/mL (≈ 43.6 µM)
[13]
  MIC50: 4 µg/mL (≈ 5.45 µM)
  MIC90: > 64 µg/mL

## C[C@H]1COc2c(N3CCN(C)CC3)c(F)cc3c(=O)c(C(=O)O)cn1c23.C[C@H]1COc2c(N3CCN(C)CC3)c(F)cc3c(=O)c(C(=O)O)cn1c23.O [LEVOFLOXACIN]
[1]
  MIC50: 1 µg/mL
  MIC90: 16 µg/mL
[14]
  MIC50: 1 µg/mL
  MIC90: 2 µg/mL
[15]
  MIC50: 1 µg/mL
  MIC90: 2 µg/mL
[16]
  MIC50: 1 µg/mL
  MIC90: 16 µg/mL
[2]
  MIC50: 1 µg/mL
  MIC90: 2 µg/mL
[17]
  MIC50: 1 µg/mL
  MIC90: 2 µg/mL
[18]
  MIC50: 1 µg/mL
  MIC90: 16 µg/mL
[19]
  MIC50: 1 µg/mL
  MIC90: 2 µg/mL
[4]
  MIC: 0.06 µg/mL
[20]
  MIC50: 1 µg/mL
  MIC90: 2 µg/mL
[5]
  MIC50: 16 µg/mL
  MIC90: 16 µg/mL
[6]
  MIC50: 1 µg/mL
  MIC90: 2 µg/mL
[7]
  MIC50: 1 µg/mL
  MIC90: 2 µg/mL
[21]
  MIC50: 1 µg/mL
  MIC90: 16 µg/mL
[22]
  MIC50: 1 µg/mL
  MIC90: 2 µg/mL
[8]
  MIC50: 0.5 µg/mL
  MIC90: 0.5 µg/mL
[9]
  MIC50: 0.5 µg/mL
  MIC90: 1 µg/mL
[23]
  MIC50: 0.5 µg/mL
  MIC90: 1 µg/mL
[10]
  MIC50: 0.5 µg/mL
  MIC90: 1 µg/mL
[11]
  MIC: 0.5 µg/mL
[12]
  MIC50: 0.5 µg/mL
  MIC90: 1 µg/mL
[24]
  MIC50: 0.5 µg/mL
  MIC90: 1 µg/mL
[13]
  MIC50: 0.5 µg/mL
  MIC90: 1 µg/mL
